Assay results taken from ChEMBL document CHEMBL4257580, “Tanshinone-IIA-Based Analogues of Imidazole Alkaloid Act as Potent Inhibitors To Block Breast Cancer Invasion and Metastasis in Vivo” (J Med Chem, 2018).
Active and inactive are the calls of the source. The calls are words filed in the database; no cut-off is given here.

Columns and labels:
MDA-MB-231 [1] = experiment: Antimigratory activity in human MDA-MB-231 cells up to 72 hrs by wound healing assay; type: functional, cell-based
Outline: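 Scratch assay: 1×10^5 cells/well grown to more than 80% confluence and wounded with a pipette tip. Cells then incubated with 0, 3 or 6 μM in serum-free DMEM for 72 h. The same field was imaged repeatedly over 3 days. Migration rate is wound filling, averaged over 10 fields; three independent experiments, mean ± SD.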

MDA-MB-231 [2] = experiment: Antiinvasive activity against human MDA-MB-231 cells assessed as reduction in number of black holes at 3 uM after 24 hrs by FITC-gelatin based confocal microscopy; type: functional, cell-based
Outline: (§1)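 Coverslips coated with poly-L-lysine, fixed with glutaraldehyde, overlaid with 0.2% FITC-gelatin in PBS/2% sucrose and quenched with sodium borohydride. Cells (2×10^5/well) plated with 0, 3 or 6 μM at 37 °C for 24 h. Gelatin degradation, seen as nonfluorescent dark holes, imaged by laser confocal microscopy; F-actin counterstained with rhodamine-phalloidin.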

MDA-MB-231 [3] = experiment: Antiinvasive activity against human MDA-MB-231 cells assessed as reduction in number of black holes at 6 uM after 24 hrs by FITC-gelatin based confocal microscopy; type: functional, cell-based; outline: as §1
MDA-MB-231 [4] = experiment: Antiangiogenesis activity in human MDA-MB-231 cells xenografted in fil1:EGFP transgenic zebrafish sub-intestinal vessels assessed as slowing of the sprout of angiogenesis at 5 uM measured every 24 hrs by fluorescence microscopy; type: functional, cell-based
Outline: (§2)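 Tg(fli1:EGFP) embryos at 48 hpf injected with 10–50 nL of DiI-labelled cells (~10^7 cells/mL in serum-free DMEM) into the perivitelline space near the subintestinal vessels. Ten embryos per well kept in 2 mL aquaculture water with 0 or 5 μM for 96 h. Imaged every 24 h by fluorescence microscopy; tumour area and trunk/tail fluorescence quantified, n=10/group, three experiments.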

MDA-MB-231 [5] = experiment: Antiangiogenesis activity in human MDA-MB-231 cells xenografted in fil1:EGFP transgenic zebrafish sub-intestinal vessels assessed as inhibition of cell invasion at 5 uM measured every 24 hrs for 96 hrs by fluorescence microscopy; type: functional, cell-based; outline: as §2
Danio rerio [6] = experiment: Toxicity in […] 24 hpf fil1:EGFP transgenic zebrafish embryo assessed as inhibition of normal angiogenesis at 2 to 4 uM after 48 hrs by fluorescence microscopy; type: organism-based; settings: in vivo
Outline: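 Non-xenografted Tg(fli1:EGFP) embryos dechorionated at 24 hpf and incubated with 0, 2 or 4 μM for 48 h, with PTK787 as positive control. Subintestinal vessel formation imaged at 72 hpf by fluorescence microscopy. n=10/group, three independent experiments.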

Danio rerio [7] = organism: Danio rerio; experiment: Ecotoxicity in fil1:EGFP transgenic zebrafish embryo up to 50 uM after 96 hrs by microscopic analysis; type: organism-based; settings: in vivo
MDA-MB-231 [8] = experiment: Cell cycle arrest in human MDA-MB-231 cells assessed as accumulation at G2 phase at 5 uM after 72 hrs by propidium iodide staining based flow cytometry (reference value: 8%); type: functional
MDA-MB-231 [9] = experiment: Cell cycle arrest in human MDA-MB-231 cells assessed as accumulation at G1 phase at 10 uM after 72 hrs by propidium iodide staining based flow cytometry (reference value: 49.40%); type: functional
MDA-MB-231 [10] = experiment: Cell cycle arrest in human MDA-MB-231 cells assessed as accumulation at S phase at 10 uM after 72 hrs by propidium iodide staining based flow cytometry (reference value: 42.60%); type: functional
MDA-MB-231 [11] = experiment: Cell cycle arrest in human MDA-MB-231 cells assessed as accumulation at G2 phase at 10 uM after 72 hrs by propidium iodide staining based flow cytometry (reference value: 8%); type: functional
MDA-MB-231 [12] = experiment: Cell cycle arrest in human MDA-MB-231 cells assessed as accumulation at S phase at 15 uM after 72 hrs by propidium iodide staining based flow cytometry (reference value: 42.60%); type: functional
MDA-MB-231 [13] = experiment: Cell cycle arrest in human MDA-MB-231 cells assessed as accumulation at G2 phase at 15 uM after 72 hrs by propidium iodide staining based flow cytometry (reference value: 8%); type: functional
MDA-MB-231 [14] = experiment: Induction of apoptosis in human MDA-MB-231 cells assessed as late apoptotic cells at 5 uM after 72 hrs by annexin-V/propidium iodide double staining based flow cytometry (reference value: 0.12%); type: functional
MDA-MB-231 [15] = experiment: Induction of apoptosis in human MDA-MB-231 cells assessed as late apoptotic cells at 10 uM after 72 hrs by annexin-V/propidium iodide double staining based flow cytometry (reference value: 0.12%); type: functional
MDA-MB-231 [16] = experiment: Induction of DNA damage in human MDA-MB-231 cells assessed as increase in gammaH2AX focal positive cells up to 20 uM after 24 hrs by SYBR Green1-staining based fluorescence microscopy; type: functional, cell-based
MDA-MB-231 [17] = experiment: Induction of DNA damage in human MDA-MB-231 cells assessed as up-regulation of gammaH2AX expression at 2 to 15 uM by Western blot analysis; type: functional, cell-based
MDA-MB-231 [18] = experiment: Antimetastasis activity in human MDA-MB-231 cells assessed as changes in cell morphology at 5 to 10 uM after 24 hrs by based laser confocal microscopy
MDA-MB-231 [19] = experiment: Antimetastasis activity in human MDA-MB-231 cells assessed reduction in number of paxillins at 5 to 10 uM after 24 hrs by immunofluorescence based assay

Cc1coc2c3ccc4c(c3c3[nH]c(-c5ccc(O)cc5)nc3c12)CCCC4(C)C
Activity (MDA-MB-231 [1]): Dose-dependent effect
Activity (MDA-MB-231 [2]): Active
Activity (MDA-MB-231 [3]): Active
Activity (MDA-MB-231 [4]): Active
Activity (MDA-MB-231 [5]): Active
Activity (Danio rerio [6]): Non-Toxic
Activity (Danio rerio [7]): Non-Toxic
Activity (MDA-MB-231 [8]): 11.21%
Activity (MDA-MB-231 [9]): 35.49%
Activity (MDA-MB-231 [10]): 51.5%
Activity (MDA-MB-231 [11]): 13.01%
Activity (MDA-MB-231 [12]): 54.51%
Activity (MDA-MB-231 [13]): 10.12%
Activity (MDA-MB-231 [14]): 0.43%
Activity (MDA-MB-231 [15]): 0.35%
Activity (MDA-MB-231 [16]): Active
Activity (MDA-MB-231 [17]): Active
Activity (MDA-MB-231 [18]): Active
Activity (MDA-MB-231 [19]): Active
